Source: PubChem (several laboratories)
14-3-3 Bad PPI = disrupts binding of bovine 14-3-3 zeta to phospho-Bad peptide; TR-FRET 14-3-3zeta/Dy647-pBad peptide displacement, 1 h; inhibition, % at 21.7 µM; actives 0.71% (n = 220,000); AID 781;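 active = inhibition above about 70%, limit read from the data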;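 also: 0% = full 14-3-3 plus peptide FRET controls and 100% = background without 14-3-3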
EBV gp42 inh = EBV gp42 inhibition | actives 0.42% (n = 220,000) | inhibition, % (tested at 21.74 µM) | Fluorescence polarization binding assay, mP read-out | AID 1085; in the data active = inhibition above about 50%
Target sequence (Q1HVG2 whole entry, looked up): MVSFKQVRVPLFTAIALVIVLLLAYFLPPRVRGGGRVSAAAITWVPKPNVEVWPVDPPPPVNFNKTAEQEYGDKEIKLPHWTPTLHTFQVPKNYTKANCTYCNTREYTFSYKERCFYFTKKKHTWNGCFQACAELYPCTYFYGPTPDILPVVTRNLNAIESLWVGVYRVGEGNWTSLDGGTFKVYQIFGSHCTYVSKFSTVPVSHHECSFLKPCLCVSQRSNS
eIF4E 4G PPI = inhibitors of eIF4E and eIF4G interaction in translation initiation. TR-FRET eIF4E-eIF4GI(517-606) binding, 2 h. inhibition, % at 21.7 µM. actives 0.37% (n = 220,000). AID 782;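 also: 0% = full FRET control wells and 100% = background wells lacking eIF4GI fragment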
NCF1 inh = p47phox (human) inhibition; P14598; p47phox/p22phox peptide binding, fluorescence polarization, 2 h; actives 0.53% (n = 220,000); inhibition, % at 24.7 µM;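 also: 0% = p47phox with labelled peptide and 100% = labelled peptide alone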
WT yeast gro inh = growth inhibition of WT yeast, mitochondrial fusion screen. inhibition, % at 10 µM. mitochondrial fusion phenotypic screen, WT strain. actives 2.1% (n = 190,000); in the data active = inhibition above about 58%; tested in S. cerevisiae
RBBP9 inhibitor = blocks human serine hydrolase RBBP9. recombinant RBBP9, FP-Rh probe fluorescence polarization. inhibition, % at 7.94 µM. actives 0.2% (n = 220,000). AID 1515;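 active = inhibition above the campaign mean of all tested compounds plus 3 SD, cut at about 14% in these data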;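 also: plate controls were DMSO wells with RBBP9 for no effect and wells lacking RBBP9 protein for full effect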
Target sequence (O75884 whole entry, looked up): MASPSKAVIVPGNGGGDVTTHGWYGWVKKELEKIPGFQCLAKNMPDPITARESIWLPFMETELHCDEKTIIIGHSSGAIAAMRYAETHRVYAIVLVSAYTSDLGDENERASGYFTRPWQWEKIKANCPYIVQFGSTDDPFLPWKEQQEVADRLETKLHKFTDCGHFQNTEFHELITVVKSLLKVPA
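Test system – recombinant human RBBP9 · Input – RBBP9 2.5 µM in dispensing solution, pre-mixing · Medium – Tris buffer pH 8.0, NaCl, Pluronic · Schedule – preincubation 30 min plus labeling 45 min at 25 °C · Measured by – fluorescence polarization · Measure – % inhibition · Controls – DMSO and no-protein wells · Replicates – one well per compound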
Numbers without * were called inactive; [ ] = another dose, or the depositor's remark. The list is not random: actives were taken first. Their share in the collection is about 3.7%.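 The calls were made as follows, unless noted: active = inhibition above about 30% (limit read from the data); inactive = the rest.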

For O=c1c(Cl)c(N2CCCCC2)cnn1-c1nc2ccccc2[nH]1 the results were 14-3-3 Bad PPI 2.9, EBV gp42 inh -9.8, eIF4E 4G PPI -9.9, NCF1 inh -17.3, WT yeast gro inh 55.9 and RBBP9 inhibitor -5.6.
For COc1ccc2nc(C)cc(SCC(=O)N/N=C/c3c(OC)ccc4ccccc34)c2c1 the results were 14-3-3 Bad PPI 95.8*[fluorescence artefact?], EBV gp42 inh -17.1, eIF4E 4G PPI 19.0, NCF1 inh 42.2*, WT yeast gro inh -21.7 and RBBP9 inhibitor 5.1.
`C=C(C)C1Cc2c(C)nn(-c3ccccn3)c2C1` (configuration not stated) gave 14-3-3 Bad PPI -7.5, EBV gp42 inh -2.3, eIF4E 4G PPI 6.2, NCF1 inh -11.4, WT yeast gro inh 66.2* and RBBP9 inhibitor -9.7.
For CC/C(=N\NC(=S)Nc1cccc(C)c1)c1ccccc1 the results were 14-3-3 Bad PPI -31.8, EBV gp42 inh 5.3, eIF4E 4G PPI -6.2, NCF1 inh -1.9, WT yeast gro inh 71.2* and RBBP9 inhibitor -8.4.
For O=C(Nc1cccc(Cl)c1)c1cc(F)cc2c1OCOC2 the results were 14-3-3 Bad PPI 0.5, EBV gp42 inh -6.5, eIF4E 4G PPI -3.9, NCF1 inh -16.2 and RBBP9 inhibitor -8.2.
Cc1nc(-c2nnc(SCC(=O)Nc3ccc(C(F)(F)F)cc3)n2C)cs1 was read as 14-3-3 Bad PPI 4.0, EBV gp42 inh -18.6, eIF4E 4G PPI 1.7, NCF1 inh -3.8 and RBBP9 inhibitor 9.3.
`O=C(O)CNC(=S)N(Cc1ccccc1)Cc1cccs1` gave 14-3-3 Bad PPI -2.2, EBV gp42 inh -14.0, eIF4E 4G PPI 1.1, NCF1 inh -0.9, WT yeast gro inh -0.1 and RBBP9 inhibitor 2.8.
For S=c1[nH]nc(-c2cccc(Cl)c2)n1Cc1ccccc1 the results were 14-3-3 Bad PPI -3.5, EBV gp42 inh -5.0, eIF4E 4G PPI 10.2, NCF1 inh -11.1, WT yeast gro inh 0.3 and RBBP9 inhibitor -9.5.
Screening FC(F)(F)c1nc(-c2cccs2)ncc1-c1nnnn1-c1ccc(Cl)cc1 returned 14-3-3 Bad PPI 1.9, EBV gp42 inh -16.2, eIF4E 4G PPI 6.6, NCF1 inh -10.9, WT yeast gro inh 76.6* and RBBP9 inhibitor -11.6.
`CCn1c(C2CC(=O)N(Cc3ccccc3)C2)nc2ccccc21` (configuration not stated) gave 14-3-3 Bad PPI 14.2, EBV gp42 inh 1.6, eIF4E 4G PPI 51.9*[fluorescence artefact?], NCF1 inh 1.2, WT yeast gro inh 3.4 and RBBP9 inhibitor -6.5.
Screening Cc1cc(C)c(COc2ccc(/C=N/n3c(C)n[nH]c3=S)cc2)c(C)c1 returned 14-3-3 Bad PPI -5.9, EBV gp42 inh -17.6, eIF4E 4G PPI 0.8, NCF1 inh -10.0, WT yeast gro inh 91.4* and RBBP9 inhibitor -5.6.
For O=C(CNC(=O)c1ccc(F)cc1)Nc1ccccc1C(F)(F)F the results were 14-3-3 Bad PPI 0.8, EBV gp42 inh -6.2, eIF4E 4G PPI -10.8, NCF1 inh 3.6 and RBBP9 inhibitor -7.5.
CSc1nsc(SCC(=O)N2CCc3ccccc32)n1 was read as 14-3-3 Bad PPI -5.5, EBV gp42 inh -6.1, eIF4E 4G PPI 37.8*, NCF1 inh -30.6, WT yeast gro inh 1.6 and RBBP9 inhibitor -1.9.
Screening Nc1ccc(O)c(-c2nc3ccccc3s2)c1 returned 14-3-3 Bad PPI 10.0, EBV gp42 inh 21.2, eIF4E 4G PPI 0.0, NCF1 inh 17.3, WT yeast gro inh 8.2 and RBBP9 inhibitor -7.2.
Screening CC(=O)Nc1cc(C(F)(F)F)ccc1Oc1cccc(Br)c1 returned 14-3-3 Bad PPI 4.4, EBV gp42 inh -11.3, eIF4E 4G PPI 2.2, NCF1 inh 4.6, WT yeast gro inh 7.5 and RBBP9 inhibitor -5.6.
For CCOC(=O)C1=C(C)OC(N)=C(C#N)C1c1cc2cc(C)ccc2nc1N1CCCCC1 (configuration not stated) the results were 14-3-3 Bad PPI -71.0, EBV gp42 inh 33.5, eIF4E 4G PPI 4.9, NCF1 inh 48.6*, WT yeast gro inh -10.7 and RBBP9 inhibitor -2.6.
CC12CC3CC(C)(C1)CC(CN)(C3)C2 was read as 14-3-3 Bad PPI -6.5, EBV gp42 inh -21.2, eIF4E 4G PPI 13.0, NCF1 inh -15.7, WT yeast gro inh 3.5 and RBBP9 inhibitor -1.6.
`CC(=O)Cc1nsc(NC(=O)c2ccc(-c3cccc(Cl)c3)o2)n1` gave 14-3-3 Bad PPI -6.5, EBV gp42 inh -12.9, eIF4E 4G PPI 4.4, NCF1 inh -10.6, WT yeast gro inh 27.3 and RBBP9 inhibitor -12.6.
